Test results taken from PubChem BioAssay AID588713 (Southern Research Specialized Biocontainment Screening …, 2011).
Calls of active or inactive are those of the source.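 How the source made its calls: active means log virus titer change below -1, over tenfold drop in progeny titer versus untreated infected control; inactive means the rest.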

Each compound was assayed on HEp-2 cells, RSV plaque reduction, virus titer (assay: RSV titer reduction in HEp-2 cells, cell-based, plaque reduction, set 4 (AID 588713)). Settings: at 10 µM; hits give low values.
In short: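 assay system = RSV-infected HEp-2 cells | doses = test compound with 0.5% DMSO final | also added = RSV Long, MOI 0.1 | detection = neutral red-stained plaques on HEp-2 monolayers | timing = 2 h infection, then 48 h compound exposure at 37 °C | evaluation = progeny virus titer in serially diluted 48 h supernatants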

Point of comparison: CC(C)c1ccc(Cn2c(=O)n(Cc3ccc(C(=O)NCc4ccco4)cc3)c(=O)c3ccccc32)cc1, log virus titer change -2.83. Against it:
- COCCCNC(=O)c1ccc(Cn2c(=O)c3ccccc3n(Cc3ccc([N+](=O)[O-])cc3)c2=O)cc1 — lower, < -6.18
- CN(C)c1ccc(Cn2c(=O)n(Cc3ccc(C(=O)NCC4COC4)cc3)c(=O)c3ccccc32)cc1 — lower, < -6.18

With O=C(O)c1ccc(Cn2c(=O)n(Cc3ccc(C(=O)NCC4COC4)cc3)c(=O)c3ccccc32)cc1 the log virus titer change was 0.68 (inactive).
